The source of these data is ChEMBL document CHEMBL5661972, “In vitro biological activity of a novel small-molecule inhibitor of polo-like kinase 1” (Mol Cancer Ther, 2007).

A short description of series [1]: Selectivity ratio of IC50 for cytotoxicity against human HDF cells to IC50 for antiproliferative activity against human HCT-116 cells. The class given is toxicity, cell-based. The following applies: HDF cells versus HCT-116 cells.
Series [2] concerns NCI-H460. Nature of the series: Induction of cell cycle arrest in human NCI-H460 cells assessed as accumulation of cells at >4N phase at 3 micromol/L incubated for 48 hrs by propidium iodide staining based flow cytometry analysis (reference value: 0.9 %). The class given is functional. The following applies: dose 3 µmol/L, at 3 µM. The procedure, abridged: (§1)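 Cells seeded in six-well plates at densities that keep them in log growth (HDF 120,000, 60,000 or 30,000; H460 100,000, 50,000 or 25,000 per well for 24, 48 or 72 h). Treated with 1 or 3 μmol/L. Floating and adherent cells collected, ethanol-fixed, permeabilized with Triton X-100 and stained with propidium iodide. DNA content read by flow cytometry as % singlet cells.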

The subject of series [3] is NHDF. Kind of series: Induction of cell cycle arrest in human HDF cells assessed as accumulation of cells at G2-M phase at 3 micromol/L incubated for 48 hrs by propidium iodide staining based flow cytometry analysis (reference value: 14.3 %). It is filed as toxicity. The following applies: 3 µM, dose 3 µmol/L. The procedure, abridged:
as §1
On the technique in general: Flow cytometry measures light scatter and fluorescence of single cells or particles in a stream.

Series [4] concerns NHDF. Kind of series: Induction of cell cycle arrest in human HDF cells assessed as accumulation of cells at G2-M phase at 3 micromol/L incubated for 72 hrs by propidium iodide staining based flow cytometry analysis (reference value: 8.2 %). The class given is toxicity. The following applies: 3 µM, dose 3 µmol/L. The procedure, abridged: as §1
In series [5] the test system is NHDF. Kind of series: Induction of cell cycle arrest in human HDF cells assessed as accumulation of cells at Sub-2N phase at 3 micromol/L incubated for 48 hrs by propidium iodide staining based flow cytometry analysis (reference value: 0.5 %). The class given is toxicity. The following applies: 3 µM, dose 3 µmol/L. The procedure, abridged:
as §1

Series [6] has as its system NHDF. Kind of series: Induction of cell cycle arrest in human HDF cells assessed as accumulation of cells at S phase at 1 micromol/L incubated for 72 hrs by propidium iodide staining based flow cytometry analysis (reference value: 3.6 %). The following applies: 1 µM, dose 1 µmol/L. The class given is toxicity. The essentials: as §1
Series [7] relates to NCI-H460. Nature of the series: Induction of cell cycle arrest in human NCI-H460 cells assessed as accumulation of cells at Sub-2N phase at 3 micromol/L incubated for 24 hrs by propidium iodide staining based flow cytometry analysis (reference value: 4.0 %). The following applies: dose 3 µmol/L, at 3 µM. It is filed as functional.
Series [8] in a line: Selectivity ratio of IC50 for cytotoxicity against human HDF cells to IC50 for antiproliferative activity against human MCF7 cells. The class given is toxicity, cell-based. The following applies: HDF cells versus MCF7 cells, read-out: Ratio IC50.
Series [9] concerns NHDF. Nature of the series: Induction of cell cycle arrest in human HDF cells assessed as accumulation of cells at S phase at 3 micromol/L incubated for 24 hrs by propidium iodide staining based flow cytometry analysis (reference value: 13.2 %). The following applies: 3 µM, dose 3 µmol/L. The class given is toxicity. The procedure, abridged:
as §1

The nature of series [10]: Selectivity ratio of IC50 for cytotoxicity against human HDF cells to IC50 for antiproliferative activity against human NCI-H460 cells. The class given is toxicity, cell-based. The following applies: HDF cells versus NCI-H460 cells, read-out: Ratio IC50. The procedure, abridged: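 HDF (5,000/well) and H460 (2,000/well) cells exposed 3 days to 3-fold dilutions (30–0.00152 μmol/L) in medium with 5% FBS, gentamicin and 0.3% DMSO (low-glucose DMEM for HDF, RPMI 1640 for H460); vehicle controls growing logarithmically. IC50 from each line gives the HDF/H460 ratio.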

Series [11] deals with Vascular endothelial growth factor receptor 2 (Homo sapiens, UniProt P35968). Nature of the series: Inhibition of VEGFR2 (unknown origin).
Vascular endothelial growth factor receptor 2, sequence (P35968 whole entry): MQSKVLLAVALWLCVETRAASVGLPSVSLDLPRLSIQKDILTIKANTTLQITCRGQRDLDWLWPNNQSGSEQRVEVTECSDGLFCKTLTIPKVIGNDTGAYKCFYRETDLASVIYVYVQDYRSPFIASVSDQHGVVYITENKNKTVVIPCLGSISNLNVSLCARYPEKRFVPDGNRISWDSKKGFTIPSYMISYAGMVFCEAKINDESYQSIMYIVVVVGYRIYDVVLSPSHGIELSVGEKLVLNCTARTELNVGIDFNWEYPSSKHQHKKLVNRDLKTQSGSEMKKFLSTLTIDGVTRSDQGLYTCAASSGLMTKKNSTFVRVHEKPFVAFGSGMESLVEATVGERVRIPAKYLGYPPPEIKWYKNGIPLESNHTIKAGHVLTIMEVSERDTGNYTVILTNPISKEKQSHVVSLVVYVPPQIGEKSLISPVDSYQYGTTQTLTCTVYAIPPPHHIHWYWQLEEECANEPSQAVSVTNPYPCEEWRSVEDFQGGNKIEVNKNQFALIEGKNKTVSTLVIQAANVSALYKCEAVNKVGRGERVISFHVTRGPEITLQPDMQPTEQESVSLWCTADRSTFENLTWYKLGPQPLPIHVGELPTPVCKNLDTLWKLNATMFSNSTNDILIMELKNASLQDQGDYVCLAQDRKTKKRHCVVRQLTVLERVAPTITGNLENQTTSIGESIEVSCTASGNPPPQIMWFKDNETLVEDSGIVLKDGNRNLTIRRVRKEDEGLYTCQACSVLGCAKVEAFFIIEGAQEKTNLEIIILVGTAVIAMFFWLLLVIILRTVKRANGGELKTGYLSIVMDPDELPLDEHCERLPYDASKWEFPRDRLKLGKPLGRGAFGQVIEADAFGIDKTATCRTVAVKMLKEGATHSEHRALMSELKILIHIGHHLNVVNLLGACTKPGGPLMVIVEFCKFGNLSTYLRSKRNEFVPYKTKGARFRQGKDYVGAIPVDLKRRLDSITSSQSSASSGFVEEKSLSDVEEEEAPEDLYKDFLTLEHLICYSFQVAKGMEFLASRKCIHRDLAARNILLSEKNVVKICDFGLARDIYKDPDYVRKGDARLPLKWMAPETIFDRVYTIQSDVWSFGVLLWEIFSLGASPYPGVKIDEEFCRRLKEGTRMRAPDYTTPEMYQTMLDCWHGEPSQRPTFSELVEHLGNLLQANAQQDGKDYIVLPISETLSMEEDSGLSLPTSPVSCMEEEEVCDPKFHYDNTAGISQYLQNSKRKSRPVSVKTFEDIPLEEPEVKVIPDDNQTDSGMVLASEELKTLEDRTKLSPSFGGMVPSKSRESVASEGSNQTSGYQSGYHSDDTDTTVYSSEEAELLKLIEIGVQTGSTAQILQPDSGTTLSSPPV
Series [12] concerns the target Mitogen-activated protein kinase 11 (Homo sapiens, UniProt Q15759). Kind of series: Inhibition of p38beta (unknown origin).
A short description of series [13]: Inhibition of CDK2/cyclin A (unknown origin). Further details: species or system Homo sapiens.
The test system of series [14] is NCI-H460. Nature of the series: Induction of cell cycle arrest in human NCI-H460 cells assessed as accumulation of cells at G1 phase at 3 micromol/L incubated for 24 hrs by propidium iodide staining based flow cytometry analysis (reference value: 45.5 %). The class given is functional. The following applies: dose 3 µmol/L, at 3 µM. The procedure, abridged: as §1

Series [15] deals with NCI-H460. Nature of the series: Induction of cell cycle arrest in human NCI-H460 cells assessed as accumulation of cells at >4N phase at 1 micromol/L incubated for 72 hrs by propidium iodide staining based flow cytometry analysis (reference value: 0.9 %). It is filed as functional. The following applies: dose 1 µmol/L, at 1 µM. The procedure, abridged: as §1
The nature of series [16]: Selectivity ratio of IC50 for cytotoxicity against human HDF cells to IC50 for antiproliferative activity against human PC-3 cells. The class given is toxicity, cell-based. The following applies: HDF cells versus PC-3 cells.
For series [17], the target named is Serine/threonine-protein kinase PLK3 (Homo sapiens, UniProt Q9H4B4). Kind of series: Inhibition of human PLK3 expressed in baculovirus infected in Trichoplusia ni cells using Biotin-Ahx-SFNDTLDFD as substrate in presence of ATP by TopCount scintillation proximity assay. The arrangement: species or system Trichoplusia ni cell. The procedure, abridged:
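Full-length PLK3 (5 nmol/L) from baculovirus-infected Trichoplusia ni cells in 25 mmol/L HEPES pH 7.2, 15 mmol/L MgCl2, 1 μmol/L ATP with [γ-33P]ATP, 1 μmol/L biotinylated peptide, BSA, DTT. Incubated 1–1.5 h at 22°C in the linear range. Stopped with EDTA plus streptavidin SPA beads, then counted or imaged. Signal above EDTA background taken as percent inhibition versus DMSO wells.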
On the technique in general: In a scintillation proximity assay essentially only radioactivity close to the scintillant gives light.

Series [18] concerns NHDF. Nature of the series: Induction of cell cycle arrest in human HDF cells assessed as accumulation of cells at S phase at 1 micromol/L incubated for 48 hrs by propidium iodide staining based flow cytometry analysis (reference value: 4.7 %). It is filed as toxicity. The following applies: 1 µM, dose 1 µmol/L. The procedure, abridged: as §1
Series [19] has as its target Proto-oncogene tyrosine-protein kinase Src (Homo sapiens, UniProt P12931). Kind of series: Inhibition of c-src (unknown origin).
Series [20] in a line: Selectivity ratio of IC50 for cytotoxicity against human HDF cells to IC50 for antiproliferative activity against human NCI-N87 cells. The following applies: HDF cells versus NCI-N87 cells, read-out: Ratio IC50. The class given is toxicity, cell-based.
For series [21], the system named is NCI-H460. Nature of the series: Induction of cell cycle arrest in human NCI-H460 cells assessed as accumulation of cells at Sub-2N phase at 1 micromol/L incubated for 24 hrs by propidium iodide staining based flow cytometry analysis (reference value: 4.0 %). The class given is functional. The following applies: dose 1 µmol/L, at 1 µM.
For series [22], the target named is T1, Aurora kinase A (Homo sapiens, UniProt O14965).
T1 sequence (O14965 whole entry): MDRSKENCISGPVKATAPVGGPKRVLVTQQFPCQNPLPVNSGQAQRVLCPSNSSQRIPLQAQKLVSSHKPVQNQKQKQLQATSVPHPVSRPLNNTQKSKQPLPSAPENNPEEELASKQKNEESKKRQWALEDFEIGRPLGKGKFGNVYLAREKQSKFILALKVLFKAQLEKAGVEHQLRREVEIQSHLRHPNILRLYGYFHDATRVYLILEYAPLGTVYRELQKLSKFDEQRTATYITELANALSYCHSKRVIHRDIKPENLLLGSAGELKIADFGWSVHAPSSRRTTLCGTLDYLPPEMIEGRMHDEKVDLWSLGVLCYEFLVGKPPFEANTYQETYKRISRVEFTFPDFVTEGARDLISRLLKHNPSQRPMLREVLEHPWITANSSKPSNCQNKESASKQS
Nature of the series: Inhibition of Aurora A (unknown origin).

Series [23] concerns NCI-H460. Kind of series: Induction of cell cycle arrest in human NCI-H460 cells assessed as accumulation of cells at G1 phase at 3 micromol/L incubated for 48 hrs by propidium iodide staining based flow cytometry analysis (reference value: 50.9 %). The class given is functional. The following applies: dose 3 µmol/L, at 3 µM.
Series [24] relates to NCI-H460. Kind of series: Induction of cell cycle arrest in human NCI-H460 cells assessed as accumulation of cells at Sub-2N phase at 3 micromol/L incubated for 72 hrs by propidium iodide staining based flow cytometry analysis (reference value: 2.1 %). It is filed as functional. The following applies: dose 3 µmol/L, at 3 µM.

Mitogen-activated protein kinase 11, sequence (Q15759 whole entry): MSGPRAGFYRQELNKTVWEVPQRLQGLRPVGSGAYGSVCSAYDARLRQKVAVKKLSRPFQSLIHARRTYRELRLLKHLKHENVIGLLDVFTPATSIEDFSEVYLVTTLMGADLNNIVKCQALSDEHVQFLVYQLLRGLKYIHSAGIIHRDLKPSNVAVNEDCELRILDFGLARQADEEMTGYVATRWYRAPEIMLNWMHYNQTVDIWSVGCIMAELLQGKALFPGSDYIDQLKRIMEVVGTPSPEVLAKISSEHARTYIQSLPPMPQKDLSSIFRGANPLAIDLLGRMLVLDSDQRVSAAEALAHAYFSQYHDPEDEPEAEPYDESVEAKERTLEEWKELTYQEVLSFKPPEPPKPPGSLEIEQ
Serine/threonine-protein kinase PLK3, sequence (Q9H4B4 whole entry): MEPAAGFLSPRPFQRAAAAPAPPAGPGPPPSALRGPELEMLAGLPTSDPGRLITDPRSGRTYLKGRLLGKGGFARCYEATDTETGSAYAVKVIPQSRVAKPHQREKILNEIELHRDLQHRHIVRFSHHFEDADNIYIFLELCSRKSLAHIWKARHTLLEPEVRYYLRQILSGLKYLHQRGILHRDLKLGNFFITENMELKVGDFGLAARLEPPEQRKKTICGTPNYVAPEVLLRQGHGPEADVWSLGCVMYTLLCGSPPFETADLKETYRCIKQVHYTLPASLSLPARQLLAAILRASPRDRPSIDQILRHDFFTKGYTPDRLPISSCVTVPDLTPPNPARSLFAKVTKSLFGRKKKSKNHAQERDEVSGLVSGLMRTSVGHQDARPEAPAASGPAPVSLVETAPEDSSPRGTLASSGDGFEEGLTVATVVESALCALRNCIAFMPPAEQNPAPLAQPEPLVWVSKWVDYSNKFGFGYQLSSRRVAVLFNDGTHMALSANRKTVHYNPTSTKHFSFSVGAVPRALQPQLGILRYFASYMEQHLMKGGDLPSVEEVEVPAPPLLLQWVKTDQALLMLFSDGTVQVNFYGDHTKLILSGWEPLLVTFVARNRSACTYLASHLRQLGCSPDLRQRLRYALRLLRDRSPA
Proto-oncogene tyrosine-protein kinase Src, sequence (P12931 2-536 limits assumed): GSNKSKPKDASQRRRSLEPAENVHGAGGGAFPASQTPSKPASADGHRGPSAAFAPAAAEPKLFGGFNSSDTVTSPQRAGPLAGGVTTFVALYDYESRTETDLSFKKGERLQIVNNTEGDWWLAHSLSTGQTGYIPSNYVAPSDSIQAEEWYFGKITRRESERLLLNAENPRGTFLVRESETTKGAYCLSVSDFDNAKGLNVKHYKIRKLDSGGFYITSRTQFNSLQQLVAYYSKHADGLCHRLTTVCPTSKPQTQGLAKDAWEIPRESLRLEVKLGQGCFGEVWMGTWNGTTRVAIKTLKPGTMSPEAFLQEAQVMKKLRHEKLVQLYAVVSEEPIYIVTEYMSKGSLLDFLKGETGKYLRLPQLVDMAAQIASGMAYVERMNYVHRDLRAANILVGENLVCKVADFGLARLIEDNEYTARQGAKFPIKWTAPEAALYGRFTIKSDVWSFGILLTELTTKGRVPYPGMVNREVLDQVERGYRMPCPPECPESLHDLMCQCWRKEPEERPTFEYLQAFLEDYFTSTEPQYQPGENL

A word on the IC50: it is the midpoint of a concentration-inhibition curve. With `COc1cc2ncn(-c3cc(OCc4ccccc4C(F)(F)F)c(C(N)=O)s3)c2cc1OC` [GW843682X], the selectivity ratio was 8.8 in [1]; greater than 10 in series [8]; greater than 10 in series [10]; 0.9 in series [16]; greater than 10 in series [20]. The Activity worked out at 35.9% in series [2]; 61.2% in series [3]; 52.7% in [4]; 2.3% in series [5]; 6.7% in [6]; 24.1% in [7]. For the same compound, the Activity in [9] amounted to 4.2%; in [14], 7.8%; in series [15] it was 58.6%; in series [18] it was 7.4%; in series [21] it was 11.6%; in series [23], 7.5%. The Activity in [24] amounted to 30%. In addition, the IC50 in [11] was 0.36 µM; in series [12], greater than 10 µM; in series [13], 7.6 µM; in series [17] it was 0.0091 µM; in series [19] it was greater than 10 µM; in series [22], 4.8 µM.
